Here are results for 49 compounds from ChEMBL document CHEMBL1134579, “Design and biological activity of (S)-4-(5-([1-(3-chlorobenzyl)-2-oxopyrrolidin-3-ylamino]methyl)imidazol-1-ylmethyl)benzonitrile, a 3-aminopyrrolidinone farnesyltransferase inhibitor with excellent cell potency” (J Med Chem, 2001).

The target in assay [1] is Protein farnesyltransferase (Homo sapiens, UniProt P49354+P49356). The assay can be described thus: In vitro inhibition of farnesyl transferase using purified recombinant human enzyme. The class given is protein-complex assay. Summed up: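 Purified recombinant human FTase with [1-³H]FPP and a recombinant protein substrate carrying the K-Ras C-terminus (CVIM). Labeled farnesyl incorporation measured by acid precipitation of total protein and scintillation counting. Final methanol or DMSO 0.5 vol %. Mostly run at least twice; SD given for n≥3.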

In assay [2] the target is Geranylgeranyl transferase type-1 subunit beta (Homo sapiens, UniProt P53609). The assay can be described thus: Inhibitory concentration of geranylgeranyl-protein transferase type I.
Assay [3] deals with Voltage-gated inwardly rectifying potassium channel KCNH2 (Homo sapiens, UniProt Q12809).
The target in assay [4] is Protein farnesyltransferase (Rattus norvegicus). The assay can be described thus: Concentration required to displace 50% of a potent radiolabeled FTI from farnesyl transferase in cultured H-ras-transformed Rat1 cells.

Sequence of Geranylgeranyl transferase type-1 subunit beta (P53609 whole entry): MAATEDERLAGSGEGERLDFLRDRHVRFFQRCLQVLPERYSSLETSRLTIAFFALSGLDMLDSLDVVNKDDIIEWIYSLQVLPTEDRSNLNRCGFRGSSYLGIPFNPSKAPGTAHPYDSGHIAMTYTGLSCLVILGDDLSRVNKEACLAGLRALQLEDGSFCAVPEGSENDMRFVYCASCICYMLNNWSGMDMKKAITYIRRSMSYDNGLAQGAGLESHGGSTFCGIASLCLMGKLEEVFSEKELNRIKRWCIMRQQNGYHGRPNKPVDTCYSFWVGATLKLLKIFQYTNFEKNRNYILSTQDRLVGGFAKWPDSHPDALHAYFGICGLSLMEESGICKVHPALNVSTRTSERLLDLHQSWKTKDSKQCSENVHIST
Sequence of Voltage-gated inwardly rectifying potassium channel KCNH2 (Q12809 whole entry): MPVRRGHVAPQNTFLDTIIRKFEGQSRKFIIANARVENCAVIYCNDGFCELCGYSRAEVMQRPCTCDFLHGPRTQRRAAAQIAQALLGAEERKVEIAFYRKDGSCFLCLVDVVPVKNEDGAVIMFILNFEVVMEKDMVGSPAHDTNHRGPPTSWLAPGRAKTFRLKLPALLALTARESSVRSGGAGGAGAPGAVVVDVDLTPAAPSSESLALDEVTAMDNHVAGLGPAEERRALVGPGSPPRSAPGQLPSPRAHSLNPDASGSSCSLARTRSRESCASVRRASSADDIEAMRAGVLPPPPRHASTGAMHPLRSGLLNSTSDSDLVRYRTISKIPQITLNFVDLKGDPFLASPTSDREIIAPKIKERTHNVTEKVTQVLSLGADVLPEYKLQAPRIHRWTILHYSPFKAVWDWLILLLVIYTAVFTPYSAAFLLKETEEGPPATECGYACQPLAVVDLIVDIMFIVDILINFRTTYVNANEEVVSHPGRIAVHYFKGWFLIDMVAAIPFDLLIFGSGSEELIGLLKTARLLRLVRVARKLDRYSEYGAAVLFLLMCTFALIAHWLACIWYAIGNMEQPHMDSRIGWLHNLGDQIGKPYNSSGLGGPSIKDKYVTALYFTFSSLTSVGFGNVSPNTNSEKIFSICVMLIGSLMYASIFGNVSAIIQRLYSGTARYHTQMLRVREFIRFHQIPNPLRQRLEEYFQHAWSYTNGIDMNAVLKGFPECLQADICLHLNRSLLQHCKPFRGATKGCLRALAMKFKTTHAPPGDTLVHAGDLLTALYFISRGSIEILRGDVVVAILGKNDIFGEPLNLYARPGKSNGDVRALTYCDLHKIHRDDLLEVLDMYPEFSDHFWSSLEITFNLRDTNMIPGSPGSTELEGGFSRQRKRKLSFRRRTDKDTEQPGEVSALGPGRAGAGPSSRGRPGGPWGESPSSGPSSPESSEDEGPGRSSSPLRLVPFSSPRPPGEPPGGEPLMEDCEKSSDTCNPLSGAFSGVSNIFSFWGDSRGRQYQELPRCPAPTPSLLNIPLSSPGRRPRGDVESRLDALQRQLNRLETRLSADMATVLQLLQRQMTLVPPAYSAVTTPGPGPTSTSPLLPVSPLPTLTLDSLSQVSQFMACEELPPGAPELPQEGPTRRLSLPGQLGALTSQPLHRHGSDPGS

The term IC50 denotes the midpoint of a concentration-inhibition curve. In the case of `N#Cc1ccc(Cn2cncc2CN[C@@H]2CCN(c3ccccc3)C2=O)cc1`, the IC50 in assay [1] was 200 nM; in assay [2] it was 41000 nM.
`N#Cc1ccc(Cn2cncc2CN[C@H]2CCN(c3cccc4ncccc34)C2=O)cc1`: the IC50 in assay [2] was over 20000 nM.
The same measure, in the same setting: under `N#Cc1ccc(Cn2cncc2CN[C@@H]2CCN(Cc3ccccc3)C2=O)cc1` stands 46000 nM.
With `N#Cc1ccc(Cn2cncc2CN[C@@H]2CCN(CCc3ccccc3)C2=O)cc1`, the IC50 in assay [1] came out at 250 nM; in assay [2], 31000 nM.
Regarding `CC(C)(C)OC(=O)NCCCN(Cc1cncn1Cc1ccc(C#N)cc1)[C@H]1CCN(Cc2cccc(Cl)c2)C1=O`, the IC50 in assay [1] was 1.3 nM; in assay [3], 110 nM; in assay [4], 1.1 nM; in assay [2] it was 2700 nM.
In the case of `N#Cc1ccc(Cn2cncc2CN(CCN2CCOCC2)[C@H]2CCN(Cc3cccc(Cl)c3)C2=O)cc1`, half-maximal inhibition in assay [2] (IC50) required 12000 nM.
For `COc1ncccc1C(=O)N1CC[C@H](NCc2cncn2Cc2ccc(C#N)cc2)C1`, the figures for the half-maximal inhibitory concentration (IC50) in assay [1] and in assay [2] were 150 nM and over 50000 nM, respectively.
Regarding `N#Cc1ccc(Cn2cncc2CN[C@H]2CCN(C(=O)c3ccc(Cl)cc3)C2)cc1`, the IC50 in assay [1] came to 89 nM; in assay [4], 70 nM; in assay [2], 19000 nM.
`N#Cc1ccc(Cn2cncc2CN[C@H]2CCN(C(=O)c3ccc[nH]c3=O)C2)cc1`: the IC50 in assay [1] was 6800 nM; in assay [2], over 50000 nM.
With `N#Cc1ccc(Cn2cncc2CN[C@H]2CCN(c3ccc(Cl)cc3)C2=O)cc1`, the concentration for half-maximal inhibition (IC50) in assay [1] was determined as 21 nM; in assay [4] it was 30 nM; in assay [2], 11000 nM.
As to `N#Cc1ccc(Cn2cncc2CN[C@H]2CCN(C(=O)c3ccccc3Cl)C2)cc1`, the IC50 amounted to 65 nM in assay [1] and 19000 nM in assay [2].
For `N#Cc1ccc(Cn2cncc2CN(Cc2ccccc2)[C@H]2CCN(Cc3ccccc3)C2=O)cc1` the same measures were 67 nM and 20000 nM.
`N#Cc1ccc(Cn2cncc2CN(CCN2CCNCC2)[C@H]2CCN(Cc3cccc(Cl)c3)C2=O)cc1` had an IC50 in assay [2] of over 50000 nM.
For `N#Cc1ccc(Cn2cncc2CCN[C@@H]2CCN(c3ccccc3)C2=O)cc1`, the values for the IC50 in assay [1] and in assay [2] were 120 nM and 16000 nM, respectively.
For `N#Cc1ccc(Cn2cncc2CN[C@H]2CCN(c3ccccn3)C2=O)cc1` the same measures were 370 nM and 36000 nM.
For `N#Cc1ccc(Cn2cncc2CCN[C@H]2CCN(CCc3ccccc3)C2=O)cc1` the same measures were 240 nM and 2800 nM.
In assay [2], `N#Cc1ccc(Cn2cncc2CN[C@H]2CCN(Cc3cccc(Cl)c3)C2=O)cc1` registered an IC50 of 3400 nM.
For `N#Cc1ccc(Cn2cncc2CN[C@H]2CCN(Cc3ccccc3)C2=O)cc1`, the IC50 in assay [3] amounted to 7200 nM; in assay [2] it was 40000 nM.
Consider `N#Cc1ccc(Cn2cncc2CN(CCCc2ccccc2)[C@H]2CCN(Cc3cccc(Cl)c3)C2=O)cc1`, for which the IC50 in assay [2] stood at 6500 nM.
As for `Cc1ncccc1C(=O)N1CC[C@H](NCc2cncn2Cc2ccc(C#N)cc2)C1`, the IC50 in assay [1] is 100 nM; in assay [3], over 10000 nM; in assay [4], 610 nM; in assay [2] it was over 50000 nM.
For `N#Cc1ccc(Cn2cncc2CN[C@H]2CCN(C(=O)c3cccc(Cl)c3)C2)cc1` the same measures were 27 nM, 5800 nM, 67 nM and 11000 nM.
Take `N#Cc1ccc(Cn2cncc2CCN[C@@H]2CCN(CCc3ccccc3)C2=O)cc1`: the IC50 worked out at 380 nM in assay [1] and 1500 nM in assay [2].
As to `N#Cc1ccc(Cn2cncc2CN[C@H]2CCN(Cc3ccccc3Cl)C2=O)cc1`, the IC50 stood at 5.2 nM in assay [1], 2.7 nM in assay [4] and 11000 nM in assay [2].
For the compound `N#Cc1ccc(Cn2cncc2CN(CCc2ccccc2)[C@H]2CCN(Cc3ccccc3)C2=O)cc1`, the IC50 in assay [1] amounted to 51 nM; in assay [4], 460 nM; in assay [2], 15000 nM.
Compound `CSc1ncccc1C(=O)N1CC[C@H](NCc2cncn2Cc2ccc(C#N)cc2)C1` gave an IC50 in assay [2] of 28000 nM.
On the same count and under the same terms, under `N#Cc1ccc(Cn2cncc2CN(CCCN)[C@H]2CCN(Cc3ccccc3)C2=O)cc1` stands over 50000 nM.
Turning to `N#Cc1ccc(Cn2cncc2CN[C@H]2CCN(C(=O)c3cccc4ccccc34)C2)cc1`, the values for the IC50 in assay [1], in assay [4] and in assay [2] were 11 nM, 330 nM and 880 nM, respectively.
On the same counts, the results for `N#Cc1ccc(Cn2cncc2CN[C@H]2CCN(Cc3ccc(Cl)cc3)C2=O)cc1` are 25 nM, 53 nM and 15000 nM.
Turning to `N#Cc1ccc(Cn2cncc2CN[C@H]2CCN(C(=O)c3ccccc3)C2)cc1`, the IC50 stood at 110 nM in assay [1] and 24000 nM in assay [2].
In turn, `N#Cc1ccc(Cn2cncc2CN(Cc2cccnc2)[C@H]2CCN(Cc3ccccc3)C2=O)cc1` returned an IC50 in assay [2] of over 50000 nM.
Regarding `N#Cc1ccc(Cn2cncc2CN(CCCc2ccccc2)[C@H]2CCN(Cc3ccccc3)C2=O)cc1`, half-maximal inhibition in assay [2] (IC50) was put at 12000 nM.
In the case of `CCCN(Cc1cncn1Cc1ccc(C#N)cc1)[C@H]1CCN(Cc2ccccc2)C1=O`, the results for the IC50 in assay [1] and in assay [4] were 59 nM and 36 nM, respectively.
Take `N#Cc1ccc(Cn2cncc2CCN[C@H]2CCN(c3ccccc3)C2=O)cc1`: the IC50 was 280 nM in assay [1], 150 nM in assay [4] and 14000 nM in assay [2].
In the case of `N#Cc1ccc(Cn2cncc2CN[C@H]2CCN(CCc3ccccc3)C2=O)cc1`, the IC50 in assay [1] was found to be 230 nM; in assay [2] it was 48000 nM.
In the case of `N#Cc1ccc(Cn2cncc2CN[C@H]2CCN(C(=O)c3cccnc3S)C2)cc1`, the IC50 was 2900 nM in assay [1], 11000 nM in assay [3] and over 50000 nM in assay [2].
With `N#Cc1ccc(Cn2cncc2CN[C@H]2CCN(c3ccccc3)C2=O)cc1`, the figures for the IC50 in assay [1], in assay [4] and in assay [2] were 74 nM, 27 nM and 46000 nM, respectively.
`N#Cc1ccc(Cn2cncc2CCN[C@@H]2CCN(Cc3ccccc3)C2=O)cc1`: the IC50 in assay [1] was found to be 250 nM; in assay [2], 11000 nM.
Turning to `N#Cc1ccc(Cn2cncc2CN(CCCN)[C@H]2CCN(Cc3cccc(Cl)c3)C2=O)cc1`, the IC50 in assay [1] was 7.5 nM; in assay [3], 480 nM; in assay [4], 150 nM; in assay [2], over 50000 nM.
Regarding `N#Cc1ccc(Cn2cncc2CCN[C@H]2CCN(Cc3ccccc3)C2=O)cc1`, the IC50 was determined as 270 nM in assay [1] and 7400 nM in assay [2].
Turning to `CCSc1ncccc1C(=O)N1CC[C@H](NCc2cncn2Cc2ccc(C#N)cc2)C1`, the IC50 in assay [1] is 4.8 nM; in assay [3], 14000 nM; in assay [4] it was 6.2 nM; in assay [2], about 5100 nM.
In turn, `CC(C)(C)OC(=O)NCCCN(Cc1cncn1Cc1ccc(C#N)cc1)[C@H]1CCN(Cc2ccccc2)C1=O` registered an IC50 in assay [2] of 3600 nM.
As to `N#Cc1ccc(Cn2cncc2CN(CCCCc2ccccc2)[C@H]2CCN(Cc3ccccc3)C2=O)cc1`, the IC50 amounted to 42 nM in assay [1], 310 nM in assay [4] and 4600 nM in assay [2].
Regarding `N#Cc1ccc(Cn2cncc2CN[C@H]2CCN(C(=O)c3cncc(Br)c3)C2)cc1`, the IC50 in assay [1] worked out at 43 nM; in assay [3], 6000 nM; in assay [4], 49 nM; in assay [2] it was 41000 nM.
Regarding `N#Cc1ccc(Cn2cncc2CN[C@H]2CCN(c3cccc(Cl)c3)C2=O)cc1`, the IC50 stood at 8.4 nM in assay [1], 30 nM in assay [4] and 6500 nM in assay [2].
As for `N#Cc1ccc(Cn2cncc2CN[C@H]2CCN(C(=O)c3cccnc3N)C2)cc1`, the IC50 in assay [1] was 980 nM; in assay [3], over 50000 nM; in assay [2], over 50000 nM.
As to `N#Cc1ccc(Cn2cncc2CN[C@H]2CCN(c3ccncc3)C2=O)cc1`, the IC50 in assay [1] is 43 nM; in assay [4], 200 nM; in assay [2], over 20000 nM.
For `N#Cc1ccc(Cn2cncc2CN[C@H]2CCN(c3ccccc3Cl)C2=O)cc1` the same measures were 1.5 nM, 14 nM and 42000 nM.
For `N#Cc1ccc(Cn2cncc2CN[C@H]2CCN(c3cccnc3)C2=O)cc1` the same measures were 85 nM, 240 nM and over 20000 nM.
As to `N#Cc1ccc(Cn2cncc2CN[C@H]2CCN(C(=O)c3cccnc3)C2)cc1`, the IC50 in assay [1] is 2000 nM; in assay [2], over 50000 nM.
